Compound activity (PubChem BioAssay)
Most compounds without a hit are left out; they make up all but 0.48% or so of the library.
ABCB1 block: ABCB1 efflux pump inhibitors, primary screen, cell-based, multiplex, flow cytometry, ABCG2 counter-screen | ATP-dependent translocase ABCB1 (Homo sapiens), P08183 | CCRF-Adr cells, JC-1 efflux | inhibition, % at 6.6 µM | hit rate 0.067% among 190,000 | AID 1326, 2008; in the data active = inhibition above about 40%;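 also: higher value means more JC-1 retained so stronger ABCB1 efflux block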
TNAP inh hiacc: human TNAP enzyme inhibitors, primary screen, biochemical, luminescent, high phosphate acceptor level, uHTS. purified TNAP, CDP-star luminescence, 1 M DEA. inhibition, % at 20 µM. hit rate 0.03% among 200,000. AID 1135, 2008;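 active = over 50% inhibition of tissue-nonspecific alkaline phosphatase at 20 µM in the single-dose screen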
ABCG2 block: ABCG2 efflux pump inhibitors, primary screen, multiplex with ABCB1, IgMXP3 cells, flow cytometry | JC-1 efflux | hit rate 0.1% among 190,000 | inhibition, % at 6.6 µM | Broad substrate specificity ATP-binding cassette transporter ABCG2 (Homo sapiens), Q9UNQ0;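 active = inhibition above 80%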
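Test system: ABCG2 IgMXP3 and barcoded ABCB1 CCRF-Adr cell mix; Schedule: cells with compound and JC-1, 10 min at 25 °C, rotating, no wash; Technique: flow cytometry of retained JC-1 fluorescence; Measure: % inhibition of efflux relative to nicardipine and DMSO; Controls: nicardipine high and DMSO low controls.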
TNAP act hi DEA: TNAP activators at high phosphate acceptor level, primary screen, biochemical, luminescence, uHTS. purified TNAP, CDP-star luminescence, 1 M DEA, 30 min; stronger effect = higher value; 0 = EDTA background, 1 = DMSO-only activity. activation factor at 20 µM. AID 1136, 2008. 200,000 tested, under 10 active. Alkaline phosphatase, tissue-nonspecific isozyme (Homo sapiens), P05186;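 active = activation factor at least 2 at 20 µM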
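Dosing: 20 µM single point. System: human TNAP. Amount: TNAP 1/800 final. Incubation: 30 min, room temperature. Read-out: TNAP activation factor scaled between EDTA and DMSO control wells. Signal: luminescence from CDP-star hydrolysis. Medium: 1 M DEA, pH 9.8, Mg2+, Zn2+. Control set: EDTA negative control, DMSO positive control.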
TNAP inh no acc: human TNAP enzyme inhibitors, primary screen, biochemical, luminescent, no phosphate acceptor, uHTS. AID 1012, 2008. purified TNAP, CDP-star luminescence, 30 min. inhibition, % at 20 µM. hit rate 0.26% among 200,000;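 active = tissue-nonspecific alkaline phosphatase inhibition above about 50% at 20 µM in the single-dose screen, limit read from the data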
PKD1 kinase inh: inhibitors of human PKD1 kinase, biochemical, fluorescence polarization | PKD1 kinase fluorescence polarization assay | inhibition, % (test concentration not listed) | AID 797, 2007 | hit rate 0.056% among 200,000; in the data active = inhibition above about 50%
FP interf 140K: fluorescence polarization interference in PKD1 assay, artefact control for PKD1 inhibitor project, biochemical, 140K library | shares compounds with PKD1 kinase inh | PKD1 FP assay interference counter-screen | inhibition, % at 10 µM | 85 tested, under 10 active | AID 1315, 2008; call rule not given here
ABCB1 confirm: ABCB1 efflux pump inhibitors, confirmation, cell-based, single point, ABCG2 counter-screen. shares compounds with ABCG2 block. CCRF-Adr cells, JC-1 efflux, flow cytometry. inhibition, % at 6.6 µM. hit rate 7% among 270;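 active = inhibition of pump activity above 50%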
ABCG2 single pt: ABCG2 efflux pump inhibitors, confirmation, single point, IgMXP3 cells, ABCB1 counter-screen paired. JC-1 efflux, flow cytometry. shares compounds with ABCG2 block. hit rate 6% among 270. inhibition, % at 6.6 µM;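 active = inhibition above 50%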
IgMXP3 fluor: compound autofluorescence in ABCG2-expressing IgMXP3 cells, confirmation, artefact control for ABC transporter inhibitor project, cell-based, 488/530 nm, flow cytometry | shares compounds with ABCG2 block | compound autofluorescence 488/530 nm; stronger effect = higher value | fluorescence at 6.6 µM | hit rate 30% among 270 | AID 1480, 2009;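 active = fluorescence in ABCG2-expressing cells above the plate's control-well mean plus 3 SD, cut at about 15 in these data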
CCRF autofluor: compound autofluorescence in ABCB1-expressing CCRF-Adr cells, confirmation, artefact control for ABC transporter inhibitor project, cell-based, 488/530 nm, flow cytometry | shares compounds with ABCG2 block | AID 1483, 2009 | fluorescence at 6.6 µM | hit rate 30% among 270 | compound autofluorescence 488/530 nm; stronger effect = higher value;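 active = fluorescence beyond the plate control mean plus 3 SD, with a fluorescence-to-maximum score over 2, cut at about 25 in these data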
Each line names hits and unclear results; the compound was inactive in the other large screens (follow-up assays come after a bar, where shown).

CCC(=O)Nc1c2c(nn1-c1ccccc1C)CSC2	PKD1 kinase inh 81 | FP interf 140K inactive
COc1cc(OC)c(-c2c3cc(O)c(=O)cc-3oc3cc(O)c(O)cc23)cc1OC	none
CCN(CC)S(=O)(=O)c1ccc(C(=O)N(c2ccc(C)cc2)C2C=CS(=O)(=O)C2)cc1 (configuration not stated)	none | ABCB1 confirm inactive | ABCG2 single pt inactive | IgMXP3 fluor inactive | CCRF autofluor inactive
COc1cc(C(=O)NC(CCSC)C(=O)OCc2cc([N+](=O)[O-])cc3c2OCOC3)cc(OC)c1OC (configuration not stated)	ABCB1 block 58 | ABCB1 confirm inactive | ABCG2 single pt inactive | IgMXP3 fluor inactive | CCRF autofluor inactive
C=CCOc1cccc(C2C(C(=O)c3ccc(C)o3)=C(O)C(=O)N2c2nccs2)c1 (configuration not stated)	PKD1 kinase inh 76 | FP interf 140K 54
Nc1nc2ccccc2n1/N=C/c1cccnc1	PKD1 kinase inh 69 (no result: TNAP inh hiacc, TNAP act hi DEA, TNAP inh no acc) | FP interf 140K inactive
COc1ccc(NC(=O)CN2CCN(C3c4ccccc4-c4ccccc43)CC2)c(OC)c1	none | ABCB1 confirm inactive | ABCG2 single pt inactive | IgMXP3 fluor inactive | CCRF autofluor inactive
Clc1ccc(Nc2ccc(-n3ccnc3)nn2)cc1Cl	PKD1 kinase inh 52 | FP interf 140K inactive
O=S(=O)(c1ccc2ncn(O)c2c1)N1CCOCC1	none
Cc1ccc(C(=O)C2=C(O)C(=O)N(c3ncccn3)C2c2cccc(Cl)c2)o1 (configuration not stated)	none (no result: ABCB1 block, ABCG2 block, PKD1 kinase inh)
COc1ccc2nc(SCc3ccccc3C)nc(C)c2c1	ABCG2 block 90 | ABCB1 confirm inactive | ABCG2 single pt inactive | IgMXP3 fluor 16 | CCRF autofluor inactive
O=C(Cc1n[nH]c(=O)[nH]c1=O)N/N=C/c1cccc(O)c1	none
CCCCC(CC)CNC(=O)C(=O)c1ccccc1NC(C)=O (configuration not stated)	none
CC(=O)Nc1ccc(Nc2ccc(S(=O)(=O)C(F)(F)F)cc2[N+](=O)[O-])cc1	ABCG2 block 92 | ABCB1 confirm inactive | ABCG2 single pt 55 | IgMXP3 fluor inactive | CCRF autofluor inactive
CC1=Nc2ccccc2/C1=C\c1nc(-c2ccc(C(F)(F)F)cc2)oc1O	ABCB1 block 44 | ABCB1 confirm inactive | ABCG2 single pt inactive | IgMXP3 fluor 69 | CCRF autofluor 201
Nc1nc2ccccc2n1/N=C/c1ccc([N+](=O)[O-])s1	PKD1 kinase inh 52 | FP interf 140K inactive
COc1cc2c(=O)n(CCCC(=O)NCC3CCCO3)c(=O)n(CC(=O)c3ccc(F)cc3)c2cc1OC (configuration not stated)	none
CC(C)C(OC(=O)c1cccc(S(=O)(=O)NCC(F)(F)F)c1)C(=O)NC(N)=O (configuration not stated)	none
Cc1ccc(NC(=O)CSc2ncc3ccccn23)cc1C	none
Clc1cncc(Cl)c1N/N=C/c1ccncc1	PKD1 kinase inh 91 | FP interf 140K inactive
Nc1nnc(SCCCC(=O)c2ccc(F)cc2)s1	PKD1 kinase inh 65 | FP interf 140K inactive
CCOc1ccc(NC(=O)c2cccc3c2C(=O)N(CCOC)C3)cc1	ABCG2 block 82 | ABCB1 confirm inactive | ABCG2 single pt 52 | IgMXP3 fluor inactive | CCRF autofluor inactive
C=CCNC(=O)c1ccc(-n2cccc2)cc1	none
COCCn1c(C)cc(C(=O)CSc2nc(C)cc(C)c2C#N)c1C	ABCG2 block 97 | ABCB1 confirm inactive | ABCG2 single pt inactive | IgMXP3 fluor 24 | CCRF autofluor inactive
O=C(N/N=C1\CCCc2c1[nH]c1ccc([N+](=O)[O-])cc21)c1ccncc1	ABCG2 block 114 | ABCB1 confirm inactive | ABCG2 single pt inactive | IgMXP3 fluor inactive | CCRF autofluor inactive
CCn1c(SCC(=O)Nc2cc(C)on2)nnc1-c1c[nH]c2ccccc12	none
CC(C)C(NS(=O)(=O)c1ccccc1)C(=O)OCc1cc([N+](=O)[O-])cc2c1OCOC2 (configuration not stated)	ABCG2 block 89 | ABCB1 confirm inactive | ABCG2 single pt inactive | IgMXP3 fluor inactive | CCRF autofluor inactive
Cc1ccc2c(c1)C1C=CCC1C(C(=O)O)N2 (configuration not stated)	none
CC(C1CCN(Cc2cn(C)nc2-c2cccc(Cl)c2)CC1)N1CCOCC1 (configuration not stated)	none
Cc1cc(NC(=O)CSc2ncccc2C(=O)O)no1	none
Cc1ccc(N(C(=O)c2ccc(S(=O)(=O)N3CCOCC3)cc2)C2C=CS(=O)(=O)C2)cc1 (configuration not stated)	none
CN(C)c1ccc(/C=c2\sc3nc(-c4ccccc4)nn3c2=O)cc1	ABCB1 block 46 | ABCB1 confirm inactive | ABCG2 single pt inactive | IgMXP3 fluor 80 | CCRF autofluor 61
Cc1ccc(CC2C(=O)N(c3nc(C)cc(C)n3)C(=O)C2C)cc1 (configuration not stated)	none
c1ccc(-c2n[nH]c3ccccc23)cc1	TNAP inh no acc 90, PKD1 kinase inh 90 | FP interf 140K inactive
CC1C(=O)NN=C1C(=O)N/N=C/c1ccco1 (configuration not stated)	none
COc1ccc(NC(=O)CSc2nc3ncccc3[nH]2)cc1OC	none
O=C(CN1CCCC1)Nc1c2c(nc3ccccc13)N(Cc1ccccc1)CC2	PKD1 kinase inh 100 | FP interf 140K inactive
